The list is not random: actives were taken first. Their share in the collection is about 2.7%.
S100A4 inh HTS = S100A4-myosin IIA interaction inhibition; P26447; S100A4/TAMRA-MyoIIA peptide fluorescence polarization; inhibition, % at 10.7 µM; hit rate 0.14% among 360,000; AID 652163;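 active means mean inhibition of at least 70% across replicates, with every replicate also reaching that level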
Target sequence (P26447 whole entry, looked up): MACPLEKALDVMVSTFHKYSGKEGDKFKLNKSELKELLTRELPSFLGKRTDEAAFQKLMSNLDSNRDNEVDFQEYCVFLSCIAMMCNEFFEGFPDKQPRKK
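Material: human S100A4 monomer with TAMRA-labelled myosin IIA peptide; buffer or medium: HEPES pH 7.2 with CaCl2, KCl, NaCl, DTT, Triton; compound dosing: one concentration per compound; schedule: 5 min incubation before reading; benchmarks: neutral control DMSO, positive control TFP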
SIRT5 inh = sirtuin-5 (human) deacylase inhibition. Purified SirT5, succinyl-peptide AMC, trypsin-coupled fluorescence. inhibition, % at 15 µM. hit rate 1.1% among 330,000. AID 652115; in the data active means inhibition above about 15%
Target sequence (Q9NXA8 whole entry, looked up): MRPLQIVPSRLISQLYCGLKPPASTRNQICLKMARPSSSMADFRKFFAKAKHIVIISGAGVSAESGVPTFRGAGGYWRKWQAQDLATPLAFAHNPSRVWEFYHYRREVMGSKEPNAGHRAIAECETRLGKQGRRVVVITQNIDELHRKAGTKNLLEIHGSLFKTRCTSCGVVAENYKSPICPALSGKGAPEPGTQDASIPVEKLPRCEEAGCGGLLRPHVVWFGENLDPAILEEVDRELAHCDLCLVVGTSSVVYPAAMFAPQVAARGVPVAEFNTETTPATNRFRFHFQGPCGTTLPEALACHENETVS
AF4-AF9 inh = MLL-AF4/AF9 protein interaction inhibition; AlphaScreen, biotin-AF4 peptide binding to FLAG-AF9; inhibition, % at 10 µM; hit rate 0.47% among 350,000;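 active means every replicate reaching a set inhibition limit, whatever the replicate mean, cut at about 25% in these data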
CaV13 ICDI inh = Primary screen for inhibitors of IQ motif and Ca2+-dependent inactivation inhibitor domain binding in CACNA1D, Förster resonance energy transfer in living cells, …. HEK cells, CFP/YFP FRET ICDI-IQ, plate reader, 10 min; percent FRET-ratio fall versus neutral wells. inhibition, % at 12.3 µM. hit rate 0.098% among 340,000;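 active means mean replicate inhibition of at least 30% and at least 1% of replicates passing that level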
DENV2 CPE rescue = protects cells from dengue virus 2 cytopathic effect. DENV2-infected cells, cytopathic effect rescue, plate reader. CPE inhibition, % at 9.99 µM. hit rate 1.7% among 350,000. AID 651640; in the data active means CPE inhibition above about 20%, passing the limit was not always enough; tested in BHK-21 cells
Each line names hits and unclear results; the compound was inactive in the other large screens.

O=C(c1ccccc1)N1C[C@@H]2[C@H](c3ccccc31)[C@H](CO)N2C(=O)c1cccc(F)c1	DENV2 CPE rescue 25.8 (no result: CaV13 ICDI inh)
C=C(C)Cn1c(N2CCN(c3ccc(OC)cc3)CC2)nc2c1c(=O)n(C)c(=O)n2C	SIRT5 inh 29
O=C(NNC(=O)c1cccs1)c1ccncc1	SIRT5 inh 22
CC(=O)NC[C@H]1[C@@H](c2ccc(C3=CCCCC3)cc2)[C@@H](CO)N1C(=O)NC(C)C	DENV2 CPE rescue 55 (no result: S100A4 inh HTS, SIRT5 inh, AF4-AF9 inh, CaV13 ICDI inh)
CCCNC(=O)N1CC2(CCN(CC3CCCCC3)CC2)c2c(n(C)c3cc(OC)ccc23)[C@@H]1CO	none (no result: CaV13 ICDI inh)
CCOC(=O)C(=CNc1cccc(N)n1)C(=O)OCC	none (no result: S100A4 inh HTS, SIRT5 inh, AF4-AF9 inh, DENV2 CPE rescue)
CN(C)C(=O)c1ccc(-c2ccc([C@@H]3[C@H](CO)N4CCCCN(CC5CCOCC5)C[C@@H]34)cc2)cc1	none (no result: CaV13 ICDI inh)
COc1cccc(S(=O)(=O)Nc2ccc3c(c2)[C@@H]2C[C@H](CC(=O)NCc4ccccc4F)O[C@H](CO)[C@@H]2O3)c1	none (no result: CaV13 ICDI inh)
Cc1ccc(N=C2C(=O)Nc3c(C)cccc32)cc1	none
C#CCNC(=O)C[C@@H]1C[C@@]2(C(=O)OCC)CCCC=C2N(CCCCCCCC)C1=O	SIRT5 inh 17
CN1CCN(C(=S)Nc2ccc(Cl)c(Cl)c2)CC1	DENV2 CPE rescue 77.7 (no result: SIRT5 inh)
C[C@H](CO)N1C[C@H](C)[C@H](CN(C)C(=O)Nc2ccc(F)cc2)OCCCC[C@H](C)Oc2ccc(NC(=O)c3ccccc3)cc2C1=O	DENV2 CPE rescue 83.8 (no result: CaV13 ICDI inh)
O=C(Nc1ccc(F)cc1)N[C@H]1CC[C@@H](CCn2cc(C3(O)CCCC3)nn2)O[C@@H]1CO	none (no result: CaV13 ICDI inh)
O=C(C[C@@H]1C[C@H]2c3cc(NC(=O)Nc4ccc(C(F)(F)F)cc4)ccc3O[C@H]2[C@@H](CO)O1)NCc1ccccn1	none (no result: CaV13 ICDI inh)
CC1(C)Cc2c(cnn2-c2ccc(F)cc2)C(NC(=O)c2ccc(=O)oc2)C1 (configuration not stated)	DENV2 CPE rescue 70 (no result: CaV13 ICDI inh)
COc1ccc(C#Cc2ccc([C@H]3[C@@H](CO)N4CCCCN(C(=O)Nc5ccc(F)cc5)C[C@H]34)cc2)cc1	DENV2 CPE rescue 31 (no result: CaV13 ICDI inh)
COc1ccc(NC(=O)CN2CCN(c3ccccn3)CC2)cc1Cl	SIRT5 inh 29
COc1ccc(C(CCNCc2ccc(N(C)C)cc2)c2ccccc2)cc1 (configuration not stated)	AF4-AF9 inh 50.2
COc1ccccc1NC(=O)N1CCN(c2ccccn2)CC1	DENV2 CPE rescue 31
N#C[C@@H]1[C@H](c2ccccc2-c2cccc(F)c2)[C@H](CO)N1C(=O)C1CCCC1	DENV2 CPE rescue 36.7 (no result: CaV13 ICDI inh)
NC(=O)CC(NC(=O)Cc1ccc(Cl)cc1)c1ccc(NC2CC3CCC2C3)c([N+](=O)[O-])c1 (configuration not stated)	none
C[C@H](CO)N1C[C@H](C)[C@H](CN(C)CC2CCCCC2)Oc2ccc(NS(=O)(=O)c3ccc(Cl)cc3)cc2CC1=O	SIRT5 inh 29 (no result: CaV13 ICDI inh)
C[C@H]1CCCCO[C@H](CN(C)Cc2ccc(C(F)(F)F)cc2)[C@@H](C)CN([C@@H](C)CO)C(=O)c2cc(NC(=O)Nc3cccc4ccccc34)ccc2O1	none (no result: S100A4 inh HTS, SIRT5 inh, AF4-AF9 inh, CaV13 ICDI inh)
C[C@@H]1CN([C@H](C)CO)S(=O)(=O)c2ccc(-c3ccc(F)cc3)cc2O[C@H]1CN(C)C(=O)c1ccccc1F	DENV2 CPE rescue inconclusive (no result: CaV13 ICDI inh)
C[C@@H]1CN([C@H](C)CO)S(=O)(=O)c2ccc(C3=CCCCC3)cc2O[C@@H]1CN(C)Cc1ccccc1	S100A4 inh HTS 79 (no result: CaV13 ICDI inh)
C[C@H]1O[C@H](O[C@H]2[C@H](O[C@@H]3CC[C@@]4(C)C(CC[C@]5(C)C4CC=C4[C@@H]6CC(C)(C)CC[C@]6(C(=O)O[C@@H]6O[C@H](CO)[C@@H](O)[C@H](O)[C@H]6O)CC[C@]45C)C3(C)C)O[C@H](C(=O)O)[C@@H](O)[C@@H]2O)[C@@H](O)[C@@H](O)[C@@H]1O (some centres not stated)	DENV2 CPE rescue 109.4 (no result: SIRT5 inh, CaV13 ICDI inh)
O=[N+]([O-])c1ccc(Cl)c(-c2ccc(/C=N/n3cnnc3)o2)c1	none
CC1OC(OC2C(CO)OC(OCC3OC(OC(=O)[C@@]45CCC(C)(C)C[C@@H]4C4=CC[C@@H]6[C@@]7(C)CCC(OC8OCC(O)C(O)C8OC8OC(C)C(O)C(O)C8O)[C@@](C)(CO)C7CC[C@@]6(C)[C@]4(C)CC5)C(O)C(O)C3O)C(O)C2O)C(O)C(O)C1O (some centres not stated)	none
COc1ccc(-c2csc(NC(=O)C3CSC4(C)CCC(=O)N34)n2)cc1 (configuration not stated)	none
COc1ccc(S(=O)(=O)N2CC[C@H]3[C@H](CO)Nc4ccc(-c5ccc(C#N)cc5)cc4[C@H]32)cc1	none (no result: CaV13 ICDI inh)
CN1C(=O)c2cc(NC(=O)Nc3ccccc3F)ccc2OC[C@H]2O[C@H](CC(=O)NCCc3ccncc3)CC[C@H]21	none (no result: CaV13 ICDI inh)
Cc1ccc(C)c(OCCCCN2CCCCC2)c1	DENV2 CPE rescue 55.2 (no result: SIRT5 inh)

Assay outcomes deposited in PubChem BioAssay by Broad Institute.
